{"source": "ChEMBL document CHEMBL5356984", "about": "(RSC Med Chem, 2023)", "key": {"SK-BR-3 [1]": {"tested_on": "SK-BR-3", "experiment": "Induction of apoptosis in human SK-BR-3 cells assessed as early apoptotic cells at 5 uM incubated for 36 hrs by Annexin V/PI staining based flow cytometry (reference value: 2.73 %)", "type": "functional"}, "MCF7 [2]": {"tested_on": "MCF7", "experiment": "Induction of apoptosis in human MCF7 cells assessed as necrotic cells at 10 uM incubated for 36 hrs by Annexin V/PI staining based flow cytometry (reference value: 2.30 %)", "type": "functional"}, "Heat shock protein HSP90 [3]": {"target": "T1, Heat shock protein HSP90 (Homo sapiens, UniProt P07900+P08238)", "experiment": "Inhibition of HSP90 in human MCF7 cells assessed as decrease in CDK4 level at 5 to 20 uM incubated for 48 hrs by Western blot analysis", "type": "cell-based", "settings": "dose 5-20 µM", "in_short": "(§1)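 MCF-7 or SKBr3 cells were exposed for 48 h, then trypsinised, PBS-washed and lysed in RIPA buffer with phosphatase and protease inhibitors. Cleared lysate (14 000 rpm, 4 °C, 15 min) was BCA-quantified, and 20 µg protein was run on SDS-PAGE and blotted. Blots were blocked in 5% milk, incubated with primary antibodies (1:1000) overnight at 4 °C, then HRP secondary, and developed by ECL. GAPDH (1:10000) was the loading control.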"}, "MCF7 [4]": {"tested_on": "MCF7", "experiment": "Induction of apoptosis in human MCF7 cells assessed as viable cells at 20 uM incubated for 36 hrs by Annexin V/PI staining based flow cytometry (reference value: 90.5 %)", "type": "functional", "settings": "read-out: Activity"}, "Heat shock protein HSP90 [5]": {"target": "T1, Heat shock protein HSP90", "experiment": "Competitive binding affinity to N-terminal HSP90 (unknown origin) at 0.03 to 16 uM incubated for 3 hrs in presence of FITC-GA by fluorescence polarization assay", "type": "protein assay", "settings": "dose 0.03-16 µM", "in_short": "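Competition against FITC-geldanamycin (5 nM) for HSP90α (10 nM) in reaction buffer with 1% BSA, DMSO <1%; compounds at 0.03–16.0 μM final; 3 h at room temperature; fluorescence polarization read at ex 485/em 530 nm; activity% = (FPdrug − FPbackground)/(FPenzyme − FPbackground) × 100, curve-fitted.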"}, "MCF7 [6]": {"tested_on": "MCF7", "experiment": "Effect on HSF-1 level in human MCF7 cells assessed as nuclear accumulation at 10 uM incubated for 36 hrs by DAPI staining based immunofluorescence analysis", "type": "functional, cell-based", "in_short": "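Cells treated 36 h with DMSO vehicle control, then fixed with 4% paraformaldehyde 15 min, permeabilized with 0.2% Triton X-100 5 min, blocked with 3% BSA 15 min; primary antibody then fluorescent secondary antibody, each 1 h at room temperature; HSP70 green, HSF-1 red, nuclei DAPI; imaged by fluorescence microscopy.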"}, "[7]": {"experiment": "Metabolic stability in simulated gastric fluid", "type": "ADME", "settings": "simulated gi fluid"}, "MCF7 [8]": {"tested_on": "MCF7", "experiment": "Induction of apoptosis in human MCF7 cells assessed as late apoptotic cells at 5 uM incubated for 36 hrs by Annexin V/PI staining based flow cytometry (reference value: 6.02 %)", "type": "functional"}, "[9]": {"experiment": "Selectivity index, ratio of IC50 for HEK293T cells to IC50 for human MCF7 cells", "type": "toxicity", "settings": "HEK293T cells versus MCF7 cells, read-out: Ratio IC50", "in_short": "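Viability of 293T and MCF-7 cells was measured by MTT assay, and IC50 was fitted by non-linear regression. The selectivity index is the 293T IC50 divided by the MCF-7 IC50.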"}, "SK-BR-3 [10]": {"tested_on": "SK-BR-3", "experiment": "Induction of apoptosis in human SK-BR-3 cells assessed as increase in cleaved pro-caspase-9 level at 10 to 20 uM incubated for 48 hrs by Western blot analysis", "type": "functional, cell-based", "settings": "dose 10-20 µM", "in_short": "(§2)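 Cells exposed 48 h (DMSO vehicle control); trypsinized, lysed in RIPA with phosphatase/protease inhibitors; 20 μg protein on SDS-PAGE, blotted, blocked 5% milk 1 h; primary antibodies 1:1000 overnight at 4 °C, GAPDH 1:10000 as loading control; HRP secondary 1:1000–1:5000; ECL detection.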"}, "Heat shock protein HSP90 [11]": {"target": "T1, Heat shock protein HSP90", "experiment": "Inhibition of HSP90 in human MCF7 cells assessed as decrease in phosphorylated AKT level at 5 to 20 uM incubated for 48 hrs by Western blot analysis", "type": "cell-based", "settings": "dose 5-20 µM", "in_short": "as §1"}, "SK-BR-3 [12]": {"tested_on": "SK-BR-3", "experiment": "Induction of apoptosis in human SK-BR-3 cells assessed as late apoptotic cells at 10 uM incubated for 36 hrs by Annexin V/PI staining based flow cytometry (reference value: 4.95 %)", "type": "functional"}, "SK-BR-3 [13]": {"tested_on": "SK-BR-3", "experiment": "Induction of apoptosis in human SK-BR-3 cells assessed as increase in cleaved pro-caspase-8 level at 10 to 20 uM incubated for 48 hrs by Western blot analysis", "type": "functional, cell-based", "settings": "dose 10-20 µM", "in_short": "as §2"}, "MCF7 [14]": {"tested_on": "MCF7", "experiment": "Induction of apoptosis in human MCF7 cells assessed as late apoptotic cells at 20 uM incubated for 36 hrs by Annexin V/PI staining based flow cytometry (reference value: 6.02 %)", "type": "functional"}, "SK-BR-3 [15]": {"tested_on": "SK-BR-3", "experiment": "Induction of apoptosis in human SK-BR-3 cells assessed as viable cells at 5 uM incubated for 36 hrs by Annexin V/PI staining based flow cytometry (reference value: 90.4 %)", "type": "functional", "settings": "read-out: Activity"}, "[16]": {"experiment": "Thermal stability of compound in boiling toluene at 120 degreeC assessed as time taken for compound decomposition at 1 mg/ml by HPLC analysis", "type": "physicochemical", "settings": "read-out: T50"}, "MCF7 [17]": {"tested_on": "MCF7", "experiment": "Induction of apoptosis in human MCF7 cells assessed as early apoptotic cells at 20 uM incubated for 36 hrs by Annexin V/PI staining based flow cytometry (reference value: 1.13 %)", "type": "functional"}, "[18]": {"experiment": "Metabolic stability in simulated intestinal fluid at 37 degreeC at 1 mg/ml measured upto 1 hr by HPLC analysis", "type": "ADME", "settings": "simulated gi fluid", "in_short": "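Compound at 1 mg mL−1 was incubated in simulated intestinal fluid at 37 °C for up to 1 h. Remaining percentage was measured by HPLC on a C18 column (5 µm, 4.6 × 250 mm), eluting with 95% MeOH/5% H2O.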"}, "SK-BR-3 [19]": {"tested_on": "SK-BR-3", "experiment": "Induction of apoptosis in human SK-BR-3 cells assessed as late apoptotic cells at 20 uM incubated for 36 hrs by Annexin V/PI staining based flow cytometry (reference value: 4.95 %)", "type": "functional"}, "MCF7 [20]": {"tested_on": "MCF7", "experiment": "Induction of apoptosis in human MCF7 cells assessed as early apoptotic cells at 10 uM incubated for 36 hrs by Annexin V/PI staining based flow cytometry (reference value: 1.13 %)", "type": "functional"}, "Heat shock protein HSP90 [21]": {"target": "T1, Heat shock protein HSP90", "experiment": "Inhibition of HSP90 in human SK-BR-3 cells assessed as decrease in phosphorylated AKT level at 5 to 20 uM incubated for 48 hrs by Western blot analysis", "type": "cell-based", "settings": "dose 5-20 µM", "in_short": "as §1"}, "SK-BR-3 [22]": {"tested_on": "SK-BR-3", "experiment": "Induction of cell cycle arrest in human SK-BR-3 cells assessed as accumulation of cells at G1 phase at 5 to 10 uM incubated for 36 hrs by PI staining based flow cytometry", "type": "functional", "settings": "dose 5-10 µM", "in_short": "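Following 36 h treatment (0, 5, 10 μM), trypsinized cells fixed overnight in 70% ethanol, treated with RNase (0.2 mg/mL) and PI (0.1 mg/mL) for 20 min, then analysed by flow cytometry for cell-cycle distribution; n = 3 versus control.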"}, "MCF7 [23]": {"tested_on": "MCF7", "experiment": "Induction of apoptosis in human MCF7 cells assessed as increase in cleaved pro-caspase-8 level at 10 to 20 uM incubated for 48 hrs by Western blot analysis", "type": "functional, cell-based", "settings": "dose 10-20 µM", "in_short": "as §2"}, "SK-BR-3 [24]": {"tested_on": "SK-BR-3", "experiment": "Induction of apoptosis in human SK-BR-3 cells assessed as necrotic cells at 20 uM incubated for 36 hrs by Annexin V/PI staining based flow cytometry (reference value: 1.89 %)", "type": "functional"}, "SK-BR-3 [25]": {"tested_on": "SK-BR-3", "experiment": "Effect on HSP70 level in human SK-BR-3 cells at 5 to 20 uM incubated for 48 hrs by Western blot analysis", "type": "functional, cell-based", "settings": "dose 5-20 µM", "in_short": "as §2"}}, "note": "The source made the active and inactive calls. The rule behind the calls is not given here.", "data": [{"compound": "CN1CCN(/C=C/C(=O)/C=C/c2cccc(O[Si](C)(C)C(C)(C)C)c2)CC1", "values": [{"measurement": "Activity", "setting": "SK-BR-3 [1]", "result": 2.76, "unit": "%"}, {"measurement": "Activity", "setting": "MCF7 [2]", "result": 10.1, "unit": "%"}, {"measurement": "inhibition", "setting": "Heat shock protein HSP90 [3]", "result": "Active"}, {"measurement": "viability at 20 µM", "setting": "MCF7 [4]", "result": 51.7, "unit": "%"}, {"measurement": "Activity", "setting": "Heat shock protein HSP90 [5]", "result": "inactive"}, {"measurement": "Activity", "setting": "MCF7 [6]", "result": "inactive"}, {"measurement": "Stability", "setting": "[7]", "result": "Unstable"}, {"measurement": "Activity", "setting": "MCF7 [8]", "result": 9.96, "unit": "%"}, {"measurement": "selectivity ratio", "setting": "[9]", "result": "~4.2"}, {"measurement": "Activity", "setting": "SK-BR-3 [10]", "result": "Active"}, {"measurement": "inhibition", "setting": "Heat shock protein HSP90 [11]", "result": "Active"}, {"measurement": "Activity", "setting": "SK-BR-3 [12]", "result": 8.42, "unit": "%"}, {"measurement": "Activity", "setting": "SK-BR-3 [13]", "result": "Active"}, {"measurement": "Activity", "setting": "MCF7 [14]", "result": 28.4, "unit": "%"}, {"measurement": "viability at 5 µM", "setting": "SK-BR-3 [15]", "result": 89.6, "unit": "%"}, {"measurement": "half-life at 1 mg/ml", "setting": "[16]", "result": "> 12", "unit": "h"}, {"measurement": "Activity", "setting": "MCF7 [17]", "result": 3.58, "unit": "%"}, {"measurement": "Stability", "setting": "[18]", "result": "Stable"}, {"measurement": "Activity", "setting": "SK-BR-3 [19]", "result": 30.7, "unit": "%"}, {"measurement": "Activity", "setting": "MCF7 [20]", "result": 2.6, "unit": "%"}, {"measurement": "inhibition", "setting": "Heat shock protein HSP90 [21]", "result": "Active"}, {"measurement": "Activity", "setting": "SK-BR-3 [22]", "result": "Active"}, {"measurement": "Activity", "setting": "MCF7 [23]", "result": "Active"}, {"measurement": "Activity", "setting": "SK-BR-3 [24]", "result": 3.13, "unit": "%"}, {"measurement": "Activity", "setting": "SK-BR-3 [25]", "result": "inactive"}]}]}
